# Rows were chosen to be rich in hits. Some 2% of all compounds tested hit in one or more screens of this group.
# STAT3 act – STAT3 signaling activation; U3A cells, IL-6 STAT3-luciferase reporter, luminescence; 100% = signal with IL-6 EC80 alone; activation (% of control), % at 5.6 µM; actives 0.91% (n = 190,000);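 active means activation above the screen-wide mean of compound activation plus 3 SD, cut at about 130% in these data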;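 further: 0% = background luminescence of wells with medium and substrate only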
#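 system = STAT3-luciferase reporter U3A cells | reagent = IL-6 stimulus at 33 ng/mL final | timing = 1 h compound pre-exposure, 6 h IL-6 stimulation, 37 °C | measured by = luminescence | evaluation = % activation versus median of IL-6-stimulated wells | control set = IL-6-only wells as 100% reference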
# STAT3 inh – reduces IL-6 driven STAT3 reporter signal. U3A cells, IL-6 STAT3-luciferase reporter, luminescence; host cell line lacks STAT1. inhibition, % at 5.5 µM. actives 0.89% (n = 190,000). AID 862;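 active means inhibition above the mean inhibition across all screened compounds plus 3 SD, cut at about 44% in these data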;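 further: 0% = DMSO only wells and 100% = 100 µM nifuroxazide control wells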
# STAT1 inh – inhibitors of IFN-gamma induced STAT1 signaling; NIH 3T3 STAT1-luciferase reporter, luminescence; inhibition, % at 5.5 µM; actives 0.35% (n = 200,000); AID 920;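 active means inhibition above a set limit, the mean inhibition across all tested compounds plus 3 SD, cut at about 34% in these data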;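 further: 0% = IFN-gamma with DMSO and 100% = IFN-gamma with 300 µM nifuroxazide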
# HSP90 inh – HSP90 refolding inhibition in rabbit reticulocyte lysate. luciferase refolding luminescence, 3 h. inhibition, % at 5.6 µM. actives 0.91% (n = 290,000);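 active means inhibition above the screen-wide mean plus 3 SD, computed separately per campaign, cut at about 16% in these data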;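 further: 0% = DMSO wells and 100% = 60 µM geldanamycin wells; inhibitors lower the luminescence because luciferase stays unfolded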
# HSP90 confirm – HSP90 inhibition, confirmation assay; shares compounds with HSP90 inh; rabbit reticulocyte lysate, luciferase refolding luminescence, 3 h; inhibition, % at 5.9 µM; actives 64% (n = 2,300); in the data active means inhibition above about 18%;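 further: 0% = vehicle wells and 100% = reference inhibitor wells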
# FLuc counter – blocks native firefly luciferase in HSP90 counter-screen; inhibition, % at 5.9 µM; AID 1847; purified native firefly luciferase, luminescence; shares compounds with HSP90 inh; actives 48% (n = 2,300);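 active means inhibition above the mean inhibition of all tested sample wells plus 3 SD, cut at about 10% in these data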;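 further: 0% = DMSO with luciferase and 100% = wells lacking luciferase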
# Target sequence (P08659 whole entry, looked up): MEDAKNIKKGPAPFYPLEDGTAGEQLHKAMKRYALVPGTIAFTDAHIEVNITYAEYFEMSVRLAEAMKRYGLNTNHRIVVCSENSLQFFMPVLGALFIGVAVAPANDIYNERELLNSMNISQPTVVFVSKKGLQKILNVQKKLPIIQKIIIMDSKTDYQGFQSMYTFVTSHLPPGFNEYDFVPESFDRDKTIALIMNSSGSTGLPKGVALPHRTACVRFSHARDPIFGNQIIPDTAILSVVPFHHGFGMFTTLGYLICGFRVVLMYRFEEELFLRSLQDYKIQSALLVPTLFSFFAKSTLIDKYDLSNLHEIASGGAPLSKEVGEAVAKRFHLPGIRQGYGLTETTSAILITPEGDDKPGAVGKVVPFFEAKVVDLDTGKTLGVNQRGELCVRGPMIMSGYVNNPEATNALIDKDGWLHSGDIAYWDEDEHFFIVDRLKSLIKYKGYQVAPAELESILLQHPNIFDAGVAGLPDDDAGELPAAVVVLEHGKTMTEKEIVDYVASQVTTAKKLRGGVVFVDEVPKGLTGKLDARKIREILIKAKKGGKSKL
# * = called active by the depositor; . = no result given.
SMILES,STAT3 act,STAT3 inh,STAT1 inh,HSP90 inh,HSP90 confirm,FLuc counter
Cc1ccc(-c2cnc3ccccc3n2)cc1C,.,.,.,29*,64*,58*
Cc1cccc(NC(=O)N2CCC(NC(=O)C3CCCCC3)CC2)c1,.,.,.,-2,.,.
CC(C)(C)C#CC(CCc1ccccc1)OS(N)(=O)=O (configuration not stated),.,.,.,-4,.,.
Cc1c(/C(O)=C2/C(=O)C(=O)N(Cc3cccnc3)C2c2ccccn2)cnn1-c1ccccc1 (configuration not stated),50,64*,55*,75*,24*,30*
Cc1ccc(C)c(S(=O)(=O)N2CCC(c3nc4c(nnn4Cc4ccc5c(c4)OCCO5)c(=O)[nH]3)CC2)c1,.,.,.,21*,25*,-4
COc1ccccc1C#Cc1ccc2c(=O)c3ccccc3n(C)c2c1,.,.,.,24*,6,-11
COCCn1c(C)cc(C(=O)COC(=O)c2ccc3ncsc3c2)c1C,106,-4,-35,3,.,.
COC(=O)CC1C(=O)NC(C)=C1C(=O)OC (configuration not stated),.,.,.,37*,3,1
CNC(=S)N/N=C/c1ccc(-c2ccc(Cl)c([N+](=O)[O-])c2)o1,90,16,5,5,.,.
Cc1ccccc1C(=O)Nc1nnc(SCC(=O)NCc2ccco2)s1,.,.,.,18*,27*,15*
O=C(Cn1c(=O)n(Cc2ccc(F)cc2)c(=O)c2ccccc21)NCC1CCCO1 (configuration not stated),.,.,.,18*,-7,-11
Cc1cc(C(=O)COC(=O)c2cccnc2Cl)c(C)n1CC1CCCO1 (configuration not stated),25,88*,80*,78*,86*,82*
COc1ccc(-n2c(C)cc(-c3cn4cccc(C)c4n3)c2C)cc1,103,7,-2,-1,.,.
CCOc1ccc(Nc2ncnc3c2cnn3Cc2ccccc2)cc1,86,20,-3,23*,5,-3
Clc1ccc(/C=C/c2nc3ccccc3[nH]2)cc1,27,94*,53*,35*,69*,63*
O=C(O)c1ccc(N/N=C/c2cn(Cc3ccc(F)cc3)c3ccccc23)cc1,.,.,.,40*,39*,25*
COc1cccc2oc3cc(C#CC4(O)CCCCC4)ccc3c(=O)c12,.,.,.,26*,30*,19*
c1ccc(Cn2c(SCc3nc4ccccc4s3)nnc2-c2ccco2)cc1,130,-30,0,3,.,.
CN1N=C2c3ccccc3CCC2C1c1ccc(Cl)cc1 (configuration not stated),.,.,.,23*,34*,16*
COc1cc(C2C(C#N)=C(N)Oc3n[nH]c(-c4cccs4)c32)cc(OC)c1O (configuration not stated),101,4,-7,24*,-3,-7
O=C(c1cc(-c2ccc(Cl)cc2Cl)on1)N1CCCCCC1,.,.,.,19*,34*,18*
C=Cc1ccc(Cn2c(=O)n(CCCOC)c(=O)c3sccc32)cc1,.,.,.,1,.,.
Nc1ccccc1C(=O)Nc1cccc(C(=O)O)c1,77,30,13,33*,42*,21*
Cc1occc1C(=O)N/N=C/c1ccc(OCc2ccccc2)cc1,.,.,.,10,.,.
Cn1c(CCn2ccccc2=O)nc2cc(NC(=O)COc3ccccc3)ccc21,.,.,.,2,.,.
SMILES,STAT3 act,STAT3 inh,STAT1 inh,HSP90 inh,HSP90 confirm,FLuc counter
C=CCOc1c(CNc2cccc(C(=O)O)c2)cccc1OCC,101,10,-13,-4,.,.
COc1cccc(N2CCN(C(=O)c3ccc4nc(N5CCC(C)CC5)sc4c3)CC2)c1,.,.,.,74*,76*,54*
COc1cc(OC)cc(C(=O)c2c(C)c(C#N)c3ccccn23)c1,.,.,.,2,.,.
c1ccc(-c2noc(-c3ccno3)n2)nc1,.,.,.,-2,.,.
CCCCC1=NN(C(=O)c2ccco2)C(O)(C(F)(F)F)C1 (configuration not stated),109,-4,5,-1,.,.
Cc1cc(C(=O)COC(=O)c2ccccc2Br)c(C)n1CC1CCCO1 (configuration not stated),.,.,.,85*,84*,84*
CN(C)CCCn1c(N)c(C#N)c2nc3ccccc3nc21,.,.,.,47*,-7,-10
CCc1ccc(C(=O)/C=C/c2cnn(C)c2C)s1,102,2,-32,35*,26*,52*
CCOc1ccccc1NC(=O)C1CCN(c2nc(-c3ccc(OC)cc3)no2)CC1,.,.,.,-4,.,.
O=C(NCCO)C1COc2ccccc2O1 (configuration not stated),94,12,-3,-1,.,.
COc1ccc(C#Cc2ccc3c(=O)c4ccccc4n(C)c3c2)cc1,.,.,.,-3,.,.
Oc1cccc(C=NCc2ccccc2)c1O,102,4,11,4,.,.
CC(C)(C)c1ccc(C(=O)O/N=C(\N)c2ccccc2)cc1,.,.,.,69*,25*,20*
O=c1cnc2ccccc2n1Cc1ccccc1C(F)(F)F,.,.,.,-3,.,.
Cc1ccc(NC(=O)O/N=C/c2c(C)nn(C(C)(C)C)c2C)cc1Cl,.,.,.,86*,87*,88*
COc1ccc(N2C(=O)C(CC(N)=O)N(NC(=O)c3cccc(OC)c3)C2=S)cc1 (configuration not stated),104,-1,-9,-2,.,.
Brc1c(C[n+]2ccccc2)nc2ccccn12,.,.,.,4,.,.
Cc1ccc2c(c1)S/C(=C\c1cccc[n+]1C)N2CCO,.,.,.,-2,.,.
CCCc1ccc(OCc2ccc(C(=O)O)o2)c(OC)c1,95,9,-30,81*,82*,41*
CC(C)(C)c1ccc(/C=N/Nc2ccc(C(=O)O)cc2)cc1,27,88*,74*,58*,86*,83*
CC(=O)NC(=S)Nc1ccc(-c2nc3ccc(C)cc3s2)cc1,106,1,-27,0,.,.
COc1ccc(/C(N)=N/OC(=O)c2ccco2)cc1,56,57*,53*,41*,60*,43*
Cc1ccc(NC(=O)c2cc(C)n(-c3ccccc3)c2C)cc1,24,88*,39*,75*,85*,83*
CC1CCCCC1NC(=O)CCS(=O)(=O)c1cc2c(cc1Cl)NC(=O)CO2 (configuration not stated),.,.,.,3,.,.
COc1ccc(C(=O)Nn2c(SCC(=O)N3CCC(C)CC3)nc3ccccc3c2=O)cc1,31,88*,64*,73*,71*,67*
O=C(CC1NCCN(Cc2ccccc2)C1=O)Nc1ccc(Cl)cc1 (configuration not stated),.,.,.,1,.,.
COc1ccc(OC)c(-c2cc(C(=O)Nc3c(C)nn(Cc4ccc(Cl)cc4)c3C)no2)c1,89,14,1,-4,.,.
O=C1C(Cl)=C(N2CCCCC2)C(=O)N1c1ccccc1Cl,98,8,10,1,.,.
Cc1ccc(C(=O)c2c3ccc([N+](=O)[O-])cc3[n+]([O-])n2CCC(N)=O)cc1,.,.,.,0,.,.
C/C(=N\Nc1ccc(Cl)c(C(=O)O)c1)c1ccccn1,.,.,.,40*,3,-14

# High-throughput results: PubChem, The Scripps Research Institute Molecular Screening Center
